In ChEMBL document CHEMBL4689842, “EUbOPEN Chemogenomics Library wave 1” (2021):

How the values were obtained:
Type in all cases: toxicity, cell-based
[1] = system: Fibroblast; assay: Multiplex assay against human fibroblast
Summary of the method: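 Live cells carried four stains from seeding: Hoechst33342, BioTracker Green Microtubule Cytoskeleton Dye, MitoTracker Red and Annexin V Alexa Fluor 680. They were imaged on a CQ1 microscope at 37°C and 5% CO2 after compound addition. Using CellPathfinder machine-learning gating, cells were split into Hoechst high-intensity objects or normal cells, normal cells into healthy, pyknosed or fragmented nuclei, and pyknosed cells into mitotic or apoptotic; tubulin, mitochondrial-mass and membrane-permeability phenotypes are per cents of healthy-nucleus cells.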

[2] = system: U2OS; assay: Incucyte cell viability with U2OS; conditions: human, 10 µM, compound concentration 10 uM; further: filed as whole numbers so only -1 and 0 and 1 occur
[3] = system: Fibroblast; assay: Incucyte cell viability with human fibroblast; conditions: 10 µM, compound concentration 10 uM; further: filed as whole numbers so only -1 and 0 and 1 occur
[4] = 12 h, 1 µM, compound concentration 1 uM, replicate 1
[5] = 12 h, 1 µM, compound concentration 1 uM, replicate 2
[6] = 12 h, 10 µM, compound concentration 10 uM, replicate 1
[7] = 12 h, 10 µM, compound concentration 10 uM, replicate 2
[8] = 24 h, 1 µM, compound concentration 1 uM, replicate 1
[9] = 24 h, 1 µM, compound concentration 1 uM, replicate 2
[10] = 24 h, 10 µM, compound concentration 10 uM, replicate 1
[11] = 24 h, 10 µM, compound concentration 10 uM, replicate 2
[12] = 48 h, 1 µM, compound concentration 1 uM, replicate 1
[13] = 48 h, 1 µM, compound concentration 1 uM, replicate 2
[14] = 48 h, 10 µM, compound concentration 10 uM, replicate 1
[15] = 48 h, 10 µM, compound concentration 10 uM, replicate 2
[16] = 0 h, replicate number 2, timepoint 0 hours
[17] = 12 h, replicate number 1, timepoint 12 hours
[18] = 18 h, replicate number 1, timepoint 18 hours
[19] = 24 h, replicate number 1, timepoint 24 hours

In the case of COc1cc2c(NC3CCN(C(C)C)CC3)nc(N3CCC(F)(F)CC3)nc2cc1OCCCN1CCCC1, the “Population Apoptotic (%)” value [1, 4] is reported as 70%, the “Population Fragmented Nuclei (%)” value [1, 4] is reported as 30% and the “Population Healthy Nuclei (%)” value [1, 4] is reported as 48%. For the same compound, the “Population Hoechst High Intensity Objects (%)” value [1, 4] was 11%, the “Population Membrane Permeable-Phenotype (%)” value [1, 4] was 16% and the “Population Mitochondria Different-Phenotype (%)” value [1, 4] was 11%. For the same compound, the “Population Mitotic Cells (%)” value [1, 4] was 29%, the “Population Normal (%)” value [1, 4] was 88% and the “Population Pyknosed Nuclei (%)” value [1, 4] was 21%. For the same compound, the “Population Tubulin-Different-Phenotype (%)” value [1, 4] was 38%, the “Total Cell Count” value [1, 4] was 127 and the “Population Apoptotic (%)” value [1, 5] was 30%. For the same compound, the “Population Fragmented Nuclei (%)” value [1, 5] was 20%, the “Population Healthy Nuclei (%)” value [1, 5] was 67% and the “Population Hoechst High Intensity Objects (%)” value [1, 5] was 5%. The “Population Membrane Permeable-Phenotype (%)” value [1, 5] was 3%, the “Population Mitochondria Different-Phenotype (%)” value [1, 5] was 22% and the “Population Mitotic Cells (%)” value [1, 5] was 70%. The “Population Normal (%)” value [1, 5] was 94%, the “Population Pyknosed Nuclei (%)” value [1, 5] was 11% and the “Population Tubulin-Different-Phenotype (%)” value [1, 5] was 19%. For the same compound, the “Total Cell Count” value [1, 5] was 105, the “Population Apoptotic (%)” value [1, 6] was 61% and the “Population Fragmented Nuclei (%)” value [1, 6] was 16%. For the same compound, the “Population Healthy Nuclei (%)” value [1, 6] was 47%, the “Population Hoechst High Intensity Objects (%)” value [1, 6] was 33% and the “Population Membrane Permeable-Phenotype (%)” value [1, 6] was 10%. For the same compound, the “Population Mitochondria Different-Phenotype (%)” value [1, 6] was 13%, the “Population Mitotic Cells (%)” value [1, 6] was 38% and the “Population Normal (%)” value [1, 6] was 66%. The “Population Pyknosed Nuclei (%)” value [1, 6] was 35%, the “Population Tubulin-Different-Phenotype (%)” value [1, 6] was 35% and the “Total Cell Count” value [1, 6] was 239. For the same compound, the “Population Apoptotic (%)” value [1, 7] was 66%, the “Population Fragmented Nuclei (%)” value [1, 7] was 11% and the “Population Healthy Nuclei (%)” value [1, 7] was 76%. The “Population Hoechst High Intensity Objects (%)” value [1, 7] was 8%, the “Population Membrane Permeable-Phenotype (%)” value [1, 7] was 66% and the “Population Mitochondria Different-Phenotype (%)” value [1, 7] was 97%. The “Population Mitotic Cells (%)” value [1, 7] was 33%, the “Population Normal (%)” value [1, 7] was 91% and the “Population Pyknosed Nuclei (%)” value [1, 7] was 11%. The “Population Tubulin-Different-Phenotype (%)” value [1, 7] was 97%, the “Total Cell Count” value [1, 7] was 89 and the “Population Apoptotic (%)” value [1, 8] was 65%. For the same compound, the “Population Fragmented Nuclei (%)” value [1, 8] was 35%, the “Population Healthy Nuclei (%)” value [1, 8] was 47% and the “Population Hoechst High Intensity Objects (%)” value [1, 8] was 20%. For the same compound, the “Population Membrane Permeable-Phenotype (%)” value [1, 8] was 15%, the “Population Mitochondria Different-Phenotype (%)” value [1, 8] was 4% and the “Population Mitotic Cells (%)” value [1, 8] was 34%. For the same compound, the “Population Normal (%)” value [1, 8] was 79%, the “Population Pyknosed Nuclei (%)” value [1, 8] was 17% and the “Population Tubulin-Different-Phenotype (%)” value [1, 8] was 34%. The “Total Cell Count” value [1, 8] was 167, the “Population Apoptotic (%)” value [1, 9] was 29% and the “Population Fragmented Nuclei (%)” value [1, 9] was 14%. For the same compound, the “Population Healthy Nuclei (%)” value [1, 9] was 68%, the “Population Hoechst High Intensity Objects (%)” value [1, 9] was 8% and the “Population Membrane Permeable-Phenotype (%)” value [1, 9] was 2%. The “Population Mitochondria Different-Phenotype (%)” value [1, 9] was 7%, the “Population Mitotic Cells (%)” value [1, 9] was 70% and the “Population Normal (%)” value [1, 9] was 91%. The “Population Pyknosed Nuclei (%)” value [1, 9] was 16%, the “Population Tubulin-Different-Phenotype (%)” value [1, 9] was 12% and the “Total Cell Count” value [1, 9] was 113. The “Population Apoptotic (%)” value [1, 10] was 63%, the “Population Fragmented Nuclei (%)” value [1, 10] was 22% and the “Population Healthy Nuclei (%)” value [1, 10] was 42%. The “Population Hoechst High Intensity Objects (%)” value [1, 10] was 37%, the “Population Membrane Permeable-Phenotype (%)” value [1, 10] was 4% and the “Population Mitochondria Different-Phenotype (%)” value [1, 10] was 9%. The “Population Mitotic Cells (%)” value [1, 10] was 36%, the “Population Normal (%)” value [1, 10] was 62% and the “Population Pyknosed Nuclei (%)” value [1, 10] was 35%. The “Population Tubulin-Different-Phenotype (%)” value [1, 10] was 43%, the “Total Cell Count” value [1, 10] was 271 and the “Population Apoptotic (%)” value [1, 11] was 90%. The “Population Fragmented Nuclei (%)” value [1, 11] was 18%, the “Population Healthy Nuclei (%)” value [1, 11] was 59% and the “Population Hoechst High Intensity Objects (%)” value [1, 11] was 7%. For the same compound, the “Population Membrane Permeable-Phenotype (%)” value [1, 11] was 82%, the “Population Mitochondria Different-Phenotype (%)” value [1, 11] was 100% and the “Population Mitotic Cells (%)” value [1, 11] was 9%. For the same compound, the “Population Normal (%)” value [1, 11] was 92%, the “Population Pyknosed Nuclei (%)” value [1, 11] was 22% and the “Population Tubulin-Different-Phenotype (%)” value [1, 11] was 96%. For the same compound, the “Total Cell Count” value [1, 11] was 112, the “Population Apoptotic (%)” value [1, 12] was 52% and the “Population Fragmented Nuclei (%)” value [1, 12] was 44%. For the same compound, the “Population Healthy Nuclei (%)” value [1, 12] was 43%, the “Population Hoechst High Intensity Objects (%)” value [1, 12] was 26% and the “Population Membrane Permeable-Phenotype (%)” value [1, 12] was 12%. The “Population Mitochondria Different-Phenotype (%)” value [1, 12] was 2%, the “Population Mitotic Cells (%)” value [1, 12] was 47% and the “Population Normal (%)” value [1, 12] was 73%. For the same compound, the “Population Pyknosed Nuclei (%)” value [1, 12] was 12%, the “Population Tubulin-Different-Phenotype (%)” value [1, 12] was 29% and the “Total Cell Count” value [1, 12] was 231. For the same compound, the “Population Apoptotic (%)” value [1, 13] was 69%, the “Population Fragmented Nuclei (%)” value [1, 13] was 47% and the “Population Healthy Nuclei (%)” value [1, 13] was 44%. The “Population Hoechst High Intensity Objects (%)” value [1, 13] was 34%, the “Population Membrane Permeable-Phenotype (%)” value [1, 13] was 6% and the “Population Mitochondria Different-Phenotype (%)” value [1, 13] was 0%. For the same compound, the “Population Mitotic Cells (%)” value [1, 13] was 30%, the “Population Normal (%)” value [1, 13] was 65% and the “Population Pyknosed Nuclei (%)” value [1, 13] was 7%. For the same compound, the “Population Tubulin-Different-Phenotype (%)” value [1, 13] was 20%, the “Total Cell Count” value [1, 13] was 249 and the “Population Apoptotic (%)” value [1, 14] was 37%. The “Population Fragmented Nuclei (%)” value [1, 14] was 19%, the “Population Healthy Nuclei (%)” value [1, 14] was 45% and the “Population Hoechst High Intensity Objects (%)” value [1, 14] was 41%. For the same compound, the “Population Membrane Permeable-Phenotype (%)” value [1, 14] was 6%, the “Population Mitochondria Different-Phenotype (%)” value [1, 14] was 5% and the “Population Mitotic Cells (%)” value [1, 14] was 62%. For the same compound, the “Population Normal (%)” value [1, 14] was 58%, the “Population Pyknosed Nuclei (%)” value [1, 14] was 35% and the “Population Tubulin-Different-Phenotype (%)” value [1, 14] was 32%. For the same compound, the “Total Cell Count” value [1, 14] was 362, the “Population Apoptotic (%)” value [1, 15] was 23% and the “Population Fragmented Nuclei (%)” value [1, 15] was 22%. For the same compound, the “Population Hoechst High Intensity Objects (%)” value [1, 15] was 47%, the “Population Membrane Permeable-Phenotype (%)” value [1, 15] was 4% and the “Population Mitochondria Different-Phenotype (%)” value [1, 15] was 0%. For the same compound, the “Population Mitotic Cells (%)” value [1, 15] was 76%, the “Population Normal (%)” value [1, 15] was 52% and the “Population Pyknosed Nuclei (%)” value [1, 15] was 32%. For the same compound, the “Population Tubulin-Different-Phenotype (%)” value [1, 15] was 34%, the “Total Cell Count” value [1, 15] was 426 and the “Growth Rate” value ([2]; 0 h, replicate number 1, timepoint 0 hours) was 1. For the same compound, the “Growth Rate” value [2, 16] was 0, the “Growth Rate” value ([2]; 6 h, replicate number 1, timepoint 6 hours) was 1 and the “Growth Rate” value [2, 17] was 1. The “Growth Rate” value [2, 18] was 1, the “Growth Rate” value [2, 19] was 1 and the “Growth Rate” value [3, 16] was 0. For the same compound, the “Growth Rate” value ([3]; 6 h, replicate number 2, timepoint 6 hours) was 1, the “Growth Rate” value [3, 17] was 1 and the “Growth Rate” value [3, 18] was 1. The “Growth Rate” value ([3]; 18 h, replicate number 2, timepoint 18 hours) was 0, the “Growth Rate” value [3, 19] was 1 and the “Growth Rate” value ([3]; 24 h, replicate number 2, timepoint 24 hours) was 0.
